Data as given in ChEMBL document CHEMBL4732226, “Discovery of a potent G-protein-coupled receptor 119 agonist for the treatment of type 2 diabetes” (Bioorg Med Chem, 2021).
Calls of active or inactive are those of the source. The calls are words filed in the database; no cut-off is given here.

Columns and labels:
[1] = system: Mus musculus; experiment: Antidiabetic activity in glucose-stimulated db/db mouse assessed as increase in glucose dependent insulin secretion at 50 mg/kg, po after 10 to 30 mins; format: functional, organism-based; conditions: time 10-30 min
[2] = Elimination rate constant in Sprague-Dawley rat at 25 mg/kg, po up to 24 hrs; format: ADME, organism-based; conditions: in vivo
Procedure, shortened: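 Male SD rats fasted overnight, water ad libitum, fed 4 h after dosing. Single oral gavage of 25 mg/kg as a homogeneous suspension in 0.5% Tween 80 in 0.5% Na-CMC. Blood drawn into Na-heparin tubes at 0.25, 0.5, 1, 2, 4, 6, 8 and 24 h; plasma stored at -70°C. Parameters by non-compartmental analysis, with C0 taken as zero and BLQ samples set to zero.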

[3] = Toxicity in female Wistar rat assessed as ALP level at 200 mg/kg, po after 28 days (reference value: 100.14 +/- 21.98 U/L); format: organism-based; conditions: in vivo, 672 h, time 28 day

## Cc1c(Oc2cccc(/C=C3\SC(=O)NC3=O)c2)ncnc1OC1CCN(C(=O)OC(C)(C)C)CC1
[1]
  Activity: Active
[2]
  k el at 24 h: 9.17e-05 s⁻¹
[3]
  Activity: 91.73 U/L
